Laboratory results from ChEMBL document CHEMBL3994615, “Design, synthesis and antibacterial evaluation of novel pleuromutilin derivatives possessing piperazine linker” (2017).
Converted amounts (≈) assume the structure as drawn.

Assays:
Assay type in all cases: functional
[1] = test system: Staphylococcus aureus; test: Antibacterial activity against methicillin-resistant Staphylococcus aureus ATCC 43300 after overnight incubation by broth dilution method
Procedure, shortened: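 CLSI broth dilution MIC in Mueller-Hinton broth. Compounds were dissolved in methanol, diluted in broth, and tested over a two-fold range, with final methanol 1.25% in the top well. Inoculum was colonies in saline after 18–24 h growth at 37 °C in 5% CO2. Plates ran 24 h at 37 °C. MIC was the lowest concentration preventing visible growth. Duplicate wells, drug-free and solvent controls.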

[2] = test system: Staphylococcus aureus; test: Antibacterial activity against Staphylococcus aureus ATCC 29213 after overnight incubation by broth dilution method
Procedure, shortened: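 CLSI broth microdilution MIC. Compounds dissolved in methanol, diluted to working solution in Mueller-Hinton broth. Strain recovered in broth 18–24 h at 37 °C, 5% CO2; colonies suspended in saline for inoculum. Final test range 0.016–32, plates incubated 24 h at 37 °C. MIC read as the lowest concentration preventing visible growth. Duplicates, with drug-free and solvent-blank columns; final methanol 1.25%.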

[3] = test system: Enterococcus faecalis; test: Antibacterial activity against Enterococcus faecalis ATCC 29212 after overnight incubation by broth dilution method
Procedure, shortened: (§1)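 CLSI broth microdilution MIC. Compounds dissolved in methanol, diluted to working solution in Brain Heart Infusion broth. Organisms recovered in broth 18–24 h at 37 °C, 5% CO2; inoculum from colonies suspended in saline. Test range 0.016–32 (final), incubated 24 h at 37 °C. MIC taken as the lowest concentration inhibiting visible growth. Run in duplicate with drug-free and solvent-blank columns; final methanol 1.25%.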

[4] = test system: Enterococcus faecium; test: Antibacterial activity against Enterococcus faecium ATCC 35667 after overnight incubation by broth dilution method; procedure, shortened: as §1
[5] = test system: Staphylococcus aureus; test: Antibacterial activity against methicillin-resistant Staphylococcus aureus ATCC 43300 infected in neutropenic mouse assessed as mouse survival rate at 40 mg/kg, iv administered 1 hr post infection relative to control; details: ATCC 43300, iv
Procedure, shortened: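 Female ICR mice (23–25 g) were made neutropenic with cyclophosphamide ip, 150 mg/kg 4 days and 100 mg/kg 1 day before infection. They were infected ip with 0.5 mL of ~10⁷ CFU/mL MRSA, then given compound iv at 40 mg/kg 1 h post-infection, with tiamulin given the same way as comparator. 10 mice per group; survival recorded.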

Row | SMILES | MIC [1] [µg/mL] | MIC [2] [µg/mL] | MIC [3] [µg/mL] | MIC [4] [µg/mL] | survival at 40 mg/kg [5] [%]
1 | C=C[C@]1(C)C[C@@H](OC(=O)CN2CCN(C(=O)CN3CCN(c4ccccc4[N+](=O)[O-])CC3)CC2)[C@]2(C)[C@H](C)CC[C@]3(CCC(=O)[C@H]32)[C@@H](C)[C@@H]1O | 0.0625 (≈ 0.0901 µM) | 0.0625 (≈ 0.0901 µM) | 2 (≈ 2.88 µM) | > 32 | 
2 | C=C[C@]1(C)C[C@@H](OC(=O)CN2CCN(C(=O)CN3CCN(c4ccc(O)cc4)CC3)CC2)[C@]2(C)[C@H](C)CC[C@]3(CCC(=O)[C@H]32)[C@@H](C)[C@@H]1O | 1 (≈ 1.5 µM) | 2 (≈ 3.01 µM) | 8 (≈ 12 µM) | > 32 | 
3 | C=C[C@]1(C)C[C@@H](OC(=O)CN2CCN(C(=O)CN3CCN(c4ccccc4OC)CC3)CC2)[C@]2(C)[C@H](C)CC[C@]3(CCC(=O)[C@H]32)[C@@H](C)[C@@H]1O | 0.5 (≈ 0.736 µM) | 0.5 (≈ 0.736 µM) | 4 (≈ 5.89 µM) | > 32 | 
4 | C=C[C@]1(C)C[C@@H](OC(=O)CN2CCN(C(=O)CN3CCN(c4cccc(C)c4)CC3)CC2)[C@]2(C)[C@H](C)CC[C@]3(CCC(=O)[C@H]32)[C@@H](C)[C@@H]1O | 0.25 (≈ 0.377 µM) | 0.5 (≈ 0.754 µM) | 4 (≈ 6.03 µM) | > 32 | 
5 | C=C[C@]1(C)C[C@@H](OC(=O)CN2CCN(C(=O)CN3CCN(c4ccccc4O)CC3)CC2)[C@]2(C)[C@H](C)CC[C@]3(CCC(=O)[C@H]32)[C@@H](C)[C@@H]1O | 0.5 (≈ 0.752 µM) | 1 (≈ 1.5 µM) | 2 (≈ 3.01 µM) | > 32 | 
6 | C=C[C@]1(C)C[C@@H](OC(=O)CN2CCN(C(=O)CN3CCN(c4cccc([N+](=O)[O-])c4)CC3)CC2)[C@]2(C)[C@H](C)CC[C@]3(CCC(=O)[C@H]32)[C@@H](C)[C@@H]1O | 0.0625 (≈ 0.0901 µM) | 0.25 (≈ 0.36 µM) | 2 (≈ 2.88 µM) | > 32 | 
7 | C=C[C@]1(C)C[C@@H](OC(=O)CN2CCN(C(=O)CN3CCN(C)CC3)CC2)[C@]2(C)[C@H](C)CC[C@]3(CCC(=O)[C@H]32)[C@@H](C)[C@@H]1O | 0.125 (≈ 0.213 µM) | 0.5 (≈ 0.852 µM) | 2 (≈ 3.41 µM) | > 32 | 
8 | C=C[C@]1(C)C[C@@H](OC(=O)CN2CCN(C(=O)CN3CCN(c4ccccc4Cl)CC3)CC2)[C@]2(C)[C@H](C)CC[C@]3(CCC(=O)[C@H]32)[C@@H](C)[C@@H]1O | 0.015 (≈ 0.022 µM) | 0.5 (≈ 0.732 µM) | 4 (≈ 5.85 µM) | > 32 | 
9 | C=C[C@]1(C)C[C@@H](OC(=O)CN2CCN(C(=O)CN3CCN(c4ccc(Cl)cc4)CC3)CC2)[C@]2(C)[C@H](C)CC[C@]3(CCC(=O)[C@H]32)[C@@H](C)[C@@H]1O | 0.015 (≈ 0.022 µM) | 0.125 (≈ 0.183 µM) | 2 (≈ 2.93 µM) | > 32 | 50
10 | C=C[C@]1(C)C[C@@H](OC(=O)CN2CCN(C(=O)CN3CCN(c4ccc(OC)cc4)CC3)CC2)[C@]2(C)[C@H](C)CC[C@]3(CCC(=O)[C@H]32)[C@@H](C)[C@@H]1O | 0.25 (≈ 0.368 µM) | 0.5 (≈ 0.736 µM) | 2 (≈ 2.95 µM) | > 32 | 
11 | C=C[C@]1(C)C[C@@H](OC(=O)CN2CCN(C(=O)CN3CCN(c4ccc(C)cc4)CC3)CC2)[C@]2(C)[C@H](C)CC[C@]3(CCC(=O)[C@H]32)[C@@H](C)[C@@H]1O | 0.125 (≈ 0.189 µM) | 0.25 (≈ 0.377 µM) | 2 (≈ 3.02 µM) | > 32 | 
12 | C=C[C@]1(C)C[C@@H](OC(=O)CN2CCN(C(=O)CN3CCN(c4ccc([N+](=O)[O-])cc4)CC3)CC2)[C@]2(C)[C@H](C)CC[C@]3(CCC(=O)[C@H]32)[C@@H](C)[C@@H]1O | 0.015 (≈ 0.0216 µM) | 0.125 (≈ 0.18 µM) | 1 (≈ 1.44 µM) | > 32 | 
13 | C=C[C@]1(C)C[C@@H](OC(=O)CN2CCN(C(=O)CN3CCN(c4ccccc4)CC3)CC2)[C@]2(C)[C@H](C)CC[C@]3(CCC(=O)[C@H]32)[C@@H](C)[C@@H]1O | 0.125 (≈ 0.193 µM) | 0.25 (≈ 0.385 µM) | 4 (≈ 6.16 µM) | > 32 | 
14 | C=C[C@]1(C)C[C@@H](OC(=O)CN2CCN(C(=O)CN3CCN(c4ccccc4C)CC3)CC2)[C@]2(C)[C@H](C)CC[C@]3(CCC(=O)[C@H]32)[C@@H](C)[C@@H]1O | 0.0625 (≈ 0.0943 µM) | 0.25 (≈ 0.377 µM) | 2 (≈ 3.02 µM) | > 32 | 
15 | C=C[C@]1(C)C[C@@H](OC(=O)CN2CCNCC2)[C@]2(C)[C@H](C)CC[C@]3(CCC(=O)[C@H]32)[C@@H](C)[C@@H]1O | 1 (≈ 2.24 µM) | 2 (≈ 4.48 µM) | 8 (≈ 17.9 µM) | > 32 | 
16 | C=C[C@]1(C)C[C@@H](OC(=O)CN2CCN(C(=O)CN3CCN(c4cccc(O)c4)CC3)CC2)[C@]2(C)[C@H](C)CC[C@]3(CCC(=O)[C@H]32)[C@@H](C)[C@@H]1O | 0.25 (≈ 0.376 µM) | 0.5 (≈ 0.752 µM) | 2 (≈ 3.01 µM) | > 32 | 
17 | C=C[C@]1(C)C[C@@H](OC(=O)CN2CCN(C(=O)CCl)CC2)[C@]2(C)[C@H](C)CC[C@]3(CCC(=O)[C@H]32)[C@@H](C)[C@@H]1O | > 32 | > 32 | > 32 | > 32 | 
18 | C=C[C@]1(C)C[C@@H](OC(=O)CN2CCN(C(=O)CN3CCN(c4cccc(Cl)c4)CC3)CC2)[C@]2(C)[C@H](C)CC[C@]3(CCC(=O)[C@H]32)[C@@H](C)[C@@H]1O | 0.03 (≈ 0.0439 µM) | 0.25 (≈ 0.366 µM) | 2 (≈ 2.93 µM) | > 32 | 
19 | C=C[C@]1(C)C[C@@H](OC(=O)CN2CCN(C(=O)CN3CCN(c4cccc(OC)c4)CC3)CC2)[C@]2(C)[C@H](C)CC[C@]3(CCC(=O)[C@H]32)[C@@H](C)[C@@H]1O | 0.25 (≈ 0.368 µM) | 0.25 (≈ 0.368 µM) | 2 (≈ 2.95 µM) | > 32 | 
20 | C=C[C@]1(C)C[C@@H](OC(=O)CO)[C@]2(C)[C@H](C)CC[C@]3(CCC(=O)[C@H]32)[C@@H](C)[C@@H]1O [PLEUROMULIN] | 2 (≈ 5.28 µM) | 8 (≈ 21.1 µM) | 16 (≈ 42.3 µM) | > 32 | 
21 | C=C[C@]1(C)C[C@@H](OC(=O)CS[C@@H]2C[C@H]3CC[C@@H](C2)N3C)[C@]2(C)[C@H](C)CC[C@]3(CCC(=O)[C@H]32)[C@@H](C)[C@@H]1O [RETAPAMULIN] | 0.0625 (≈ 0.121 µM) | 0.0625 (≈ 0.121 µM) |  | > 32 | 
22 | C=C[C@]1(C)C[C@@H](OC(=O)CSCCN(CC)CC)[C@]2(C)[C@H](C)CC[C@]3(CCC(=O)[C@H]32)[C@@H](C)[C@@H]1O [TIAMULIN] | 0.125 (≈ 0.253 µM) | 0.5 (≈ 1.01 µM) | 2 (≈ 4.05 µM) | > 32 | 10
23 | C=C[C@]1(C)C[C@@H](OC(=O)CSC(C)(C)CNC(=O)[C@H](N)C(C)C)[C@]2(C)[C@H](C)CC[C@]3(CCC(=O)[C@H]32)[C@@H](C)[C@@H]1O [VALNEMULIN] | 0.03 (≈ 0.0531 µM) | 0.125 (≈ 0.221 µM) | 1 (≈ 1.77 µM) | > 32 | 
